Reference: ChEMBL document CHEMBL1129630, “Synthesis and structure-activity relationships of retinoid X receptor selective diaryl sulfide analogs of retinoic acid” (J Med Chem, 1996)

Columns and labels:
[1] = target: T1, Retinoic acid receptor alpha (Homo sapiens, UniProt P10276); assay: Transcriptional activation of Retinoic acid receptor RAR alpha;NA=not active; design: species or system Cercopithecidae
T1 sequence (P10276 whole entry): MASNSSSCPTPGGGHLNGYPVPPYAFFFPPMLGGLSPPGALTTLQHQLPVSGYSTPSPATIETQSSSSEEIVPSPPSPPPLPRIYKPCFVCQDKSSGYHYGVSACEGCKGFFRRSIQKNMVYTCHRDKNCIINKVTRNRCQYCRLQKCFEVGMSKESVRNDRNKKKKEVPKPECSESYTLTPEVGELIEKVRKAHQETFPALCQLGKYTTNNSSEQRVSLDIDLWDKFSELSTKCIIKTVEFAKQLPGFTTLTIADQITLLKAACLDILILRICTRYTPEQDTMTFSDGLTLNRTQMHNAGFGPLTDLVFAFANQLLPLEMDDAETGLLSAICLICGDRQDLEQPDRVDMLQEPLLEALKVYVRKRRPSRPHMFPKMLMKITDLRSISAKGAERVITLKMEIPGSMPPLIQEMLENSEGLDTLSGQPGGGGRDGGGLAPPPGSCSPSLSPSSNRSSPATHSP
In short: (§1)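 CV-1 cells transiently cotransfected with the receptor construct and a reporter gene, with induced transcription measured. Activity is normalized to all-trans RA. EC50 is the concentration giving 50% of maximal observed response, from a single experiment in triplicate.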

[2] = target: T2, Retinoic acid receptor gamma (Homo sapiens, UniProt P13631); assay: Transcriptional activation of Retinoic acid receptor RAR gamma;NA=not active; design: species or system Cercopithecidae; in short: as §1
T2 sequence (P13631 whole entry): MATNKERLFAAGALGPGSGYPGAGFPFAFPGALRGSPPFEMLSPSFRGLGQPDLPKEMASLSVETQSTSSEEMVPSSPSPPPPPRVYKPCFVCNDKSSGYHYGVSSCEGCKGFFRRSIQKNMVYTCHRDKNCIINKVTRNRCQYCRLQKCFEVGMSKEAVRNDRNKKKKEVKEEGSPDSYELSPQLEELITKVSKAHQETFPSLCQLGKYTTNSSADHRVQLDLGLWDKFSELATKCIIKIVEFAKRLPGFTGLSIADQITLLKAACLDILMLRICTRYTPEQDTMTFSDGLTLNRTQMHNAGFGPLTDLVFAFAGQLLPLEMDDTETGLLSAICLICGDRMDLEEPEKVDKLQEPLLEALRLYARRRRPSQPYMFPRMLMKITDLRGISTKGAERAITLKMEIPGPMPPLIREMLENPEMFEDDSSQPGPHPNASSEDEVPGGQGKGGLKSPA

[3] = target: T3, Retinoic acid receptor beta (Homo sapiens, UniProt P10826); assay: Transcriptional activation of Retinoic acid receptor RAR beta;NA=not active; design: species or system Cercopithecidae; in short: as §1
T3 sequence (P10826 whole entry): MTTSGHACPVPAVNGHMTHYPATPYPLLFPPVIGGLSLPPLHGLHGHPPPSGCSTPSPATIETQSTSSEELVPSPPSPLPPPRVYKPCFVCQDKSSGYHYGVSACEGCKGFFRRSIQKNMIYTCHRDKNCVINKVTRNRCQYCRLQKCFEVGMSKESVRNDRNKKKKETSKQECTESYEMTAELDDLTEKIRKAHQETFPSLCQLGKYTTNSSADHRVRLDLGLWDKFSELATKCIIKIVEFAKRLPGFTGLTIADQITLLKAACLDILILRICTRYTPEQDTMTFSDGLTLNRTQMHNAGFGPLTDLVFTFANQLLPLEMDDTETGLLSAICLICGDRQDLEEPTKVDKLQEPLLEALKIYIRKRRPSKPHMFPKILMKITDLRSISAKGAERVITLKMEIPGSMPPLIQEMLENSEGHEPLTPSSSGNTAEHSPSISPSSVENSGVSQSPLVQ

[4] = target: T4, Retinoic acid receptor RXR-alpha (Mus musculus, UniProt P28700); assay: Dissociation constant for binding to Retinoid X receptor alpha
T4 sequence (P28700 whole entry): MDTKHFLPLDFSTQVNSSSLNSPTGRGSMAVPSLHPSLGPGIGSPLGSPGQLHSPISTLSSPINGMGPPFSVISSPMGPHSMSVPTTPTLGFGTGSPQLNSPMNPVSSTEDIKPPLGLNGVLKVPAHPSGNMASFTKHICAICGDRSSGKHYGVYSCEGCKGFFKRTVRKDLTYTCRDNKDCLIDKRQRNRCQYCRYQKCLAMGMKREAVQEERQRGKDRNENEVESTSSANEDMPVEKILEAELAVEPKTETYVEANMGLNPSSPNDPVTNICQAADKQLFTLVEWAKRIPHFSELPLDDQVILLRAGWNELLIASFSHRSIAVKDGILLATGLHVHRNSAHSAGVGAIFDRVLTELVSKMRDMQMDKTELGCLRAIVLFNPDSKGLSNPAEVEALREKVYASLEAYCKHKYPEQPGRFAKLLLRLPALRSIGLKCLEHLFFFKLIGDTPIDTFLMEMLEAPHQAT

[5] = target: T5, Retinoic acid receptor RXR-beta (Mus musculus, UniProt P28704); assay: Dissociation constant for binding to Retinoid X receptor beta
T5 sequence (P28704 whole entry): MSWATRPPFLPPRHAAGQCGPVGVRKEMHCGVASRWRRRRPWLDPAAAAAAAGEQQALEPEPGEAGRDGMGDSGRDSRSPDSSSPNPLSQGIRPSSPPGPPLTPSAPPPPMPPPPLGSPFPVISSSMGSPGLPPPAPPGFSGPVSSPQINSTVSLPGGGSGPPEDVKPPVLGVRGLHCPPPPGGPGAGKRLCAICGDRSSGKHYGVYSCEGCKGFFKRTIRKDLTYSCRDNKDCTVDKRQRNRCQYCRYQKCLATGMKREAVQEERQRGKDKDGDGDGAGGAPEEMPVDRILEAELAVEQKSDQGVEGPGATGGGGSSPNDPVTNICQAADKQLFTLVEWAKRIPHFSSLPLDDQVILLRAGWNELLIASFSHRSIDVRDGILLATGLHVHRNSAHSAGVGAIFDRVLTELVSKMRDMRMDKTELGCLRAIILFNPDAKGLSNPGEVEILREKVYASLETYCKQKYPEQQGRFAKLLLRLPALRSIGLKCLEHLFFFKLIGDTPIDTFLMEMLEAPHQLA
In short: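 Competitive binding assay measuring displacement at the RXRβ receptor subtype.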

| SMILES | EC50 [1] | EC50 [2] | EC50 [3] | Kd [4] [nM] | Kd [5] [nM] |
| --- | --- | --- | --- | --- | --- |
| Cc1cc2c(cc1S(=O)(=O)c1ccc(C(=O)O)cc1)C(C)(C)CCC2(C)C | Not Active | Not Active | Not Active | 2520 |  |
| Cc1cc2c(cc1[S+]([O-])c1ccc(C(=O)O)cc1)C(C)(C)CCC2(C)C (stereo not given) | Not Active | Not Active | Not Active | > 10000 | > 10000 |
| Cc1cc2c(cc1Sc1ncc(C(=O)O)s1)C(C)(C)CCC2(C)C | Not Active | Not Active | Not Active | 1000 | 1000 |
| Cc1cc2c(cc1Sc1ccc(C(=O)O)cn1)C(C)(C)CCC2(C)C | Not Active | Not Active | Not Active | 32 | 87 |
| CC1(C)CCC(C)(C)c2cc(Sc3ccc(C(=O)O)cc3)ccc21 | Not Active |  |  | 3870 | 3090 |
| Cc1cc2c(cc1Sc1ccc(C(=O)O)cc1)C(C)(C)CCC2(C)C | Not Active |  | Not Active | 296 |  |
